The source made the active and inactive calls. The rule behind the calls is not given here.
What was measured:
[1] = Tmax in male Wistar rat at 10 mg/kg, po measured up to 24 hrs by HPLC analysis; format: ADME, organism-based; conditions: in vivo
In short: (§1)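 Overnight-fasted male Wistar rats, 200–250 g, single 10 mg kg−1 p.o. in 0.3% sodium CMC; blood at 0, 0.5, 1, 2, 4, 8, 16, 24 h into heparin tubes; plasma MeOH-extracted, HPLC (MeOH:H2O 85:15, 254 nm) against calibration curve; extravascular non-compartmental analysis; mean ± SD (n = 3).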

[2] = AUC (0 to 24 hrs) in male Wistar rat at 10 mg/kg, po measured up to 24 hrs by HPLC analysis; format: ADME, organism-based; conditions: in vivo
In short: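 Healthy male Wistar rats (200–250 g, n = 5), fasted overnight, given a single oral dose of 10 mg kg−1 in 0.3% sodium CMC. Blood collected under anaesthesia at 0, 0.5, 1, 2, 4, 8, 16 and 24 h into heparinized tubes. Plasma extracted with MeOH and analysed by HPLC (MeOH:H2O 85:15, detection at 254 nm) against a standard calibration curve. Parameters from a non-compartmental extravascular model.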

[3] = system: MIA PaCa-2; assay: Cytotoxicity against human MIA PaCa-2 cells assessed as growth inhibition incubated for 48 hrs by SRB assay; conditions: MIA PaCa-2, 48 h
[4] = Cmax in male Wistar rat at 10 mg/kg, po measured up to 24 hrs by HPLC analysis; format: ADME, organism-based; conditions: in vivo; in short: as §1
[5] = MRT in male Wistar rat at 10 mg/kg, po measured up to 24 hrs by HPLC analysis; format: ADME, organism-based; conditions: in vivo; in short: as §1
[6] = system: Drosophila; assay: Anti-cancer activity in Drosophila harboring UAS-Ras V12 mutant assessed as improvement in early pupal survivability at 10 to 50 uM, po; format: functional, organism-based; conditions: dose 10-50 µM
In short: (§2)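 UAS-RasV12 glial glioblastoma model (repo-GAL4/UAS-RasV12) in Drosophila, with Oregon R+ wild-type flies as control. Flies reared at 24 ± 1 °C on standard corn food containing compound at 10 or 50 μM. Percent of animals at each developmental stage (third instar larva, pupa) scored. Significance by Tukey's multiple comparisons test.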

[7] = system: Drosophila; assay: Toxicity in wild-type Drosophila assessed as eclosion rate at 1 uM, po via food to female and male flies and measured in F1 generation flies after 15 days; format: organism-based; conditions: in vivo, 360 h, time 15 day
In short: (§3)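 Ten virgin female and male Oregon R+ flies crossed on food containing compound (1, 10, 50, 100 or 200 μM), held at 24 ± 1 °C; F1 generation followed 15 days; percent eclosion versus untreated controls; Dunnett's multiple comparisons.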

[8] = system: Drosophila; assay: Anti-cancer activity in Drosophila harboring UAS-Ras V12 mutant assessed as increase in early pupal developmental differentiation at 10 to 50 uM, po; format: functional, organism-based; conditions: dose 10-50 µM; in short: as §2
[9] = system: Drosophila; assay: Toxicity in wild-type Drosophila assessed as reduction in eclosion rate at 200 uM, po via food to female and male flies and measured in F1 generation flies after 15 days; format: organism-based; design: scale not given: the % may be the effect or the level left; conditions: in vivo, 360 h, time 15 day; in short: as §3
[10] = system: Drosophila; assay: Toxicity in wild-type Drosophila assessed as eclosion rate at 100 uM, po via food to female and male flies and measured in F1 generation flies after 15 days; format: organism-based; conditions: in vivo, 360 h, time 15 day; in short: as §3
[11] = system: Drosophila; assay: Toxicity in wild-type Drosophila assessed as reduction in eclosion rate at 100 uM, po via food to female and male flies and measured in F1 generation flies after 15 days; format: organism-based; design: scale not given: the % may be the effect or the level left; conditions: in vivo, 360 h, time 15 day; in short: as §3
[12] = system: Drosophila; assay: Toxicity in wild-type Drosophila assessed as eclosion rate at 50 uM, po via food to female and male flies and measured in F1 generation flies after 15 days; format: organism-based; conditions: in vivo, 360 h, time 15 day; in short: as §3
[13] = system: Drosophila; assay: Anti-cancer activity in Drosophila harboring UAS-Ras V12 mutant assessed as improvement in larval development to pupal transition at 10 to 50 uM, po; format: functional, organism-based; conditions: dose 10-50 µM; in short: as §2
[14] = system: Drosophila; assay: Anti-cancer activity in Drosophila harboring UAS-Ras V12 mutant assessed as rescue of third instar larval lethality at 10 to 50 uM, po; format: functional, organism-based; conditions: dose 10-50 µM; in short: as §2
[15] = system: A549; assay: Cytotoxicity against human A549 cells assessed as growth inhibition incubated for 48 hrs by SRB assay; conditions: A549, 48 h
[16] = Half life in male Wistar rat at 10 mg/kg, po measured up to 24 hrs by HPLC analysis; format: ADME, organism-based; conditions: in vivo; in short: as §1
[17] = system: COLO 205; assay: Cytotoxicity against human COLO 205 cells assessed as growth inhibition incubated for 48 hrs by SRB assay; conditions: COLO 205, 48 h
[18] = system: Drosophila; assay: Toxicity in wild-type Drosophila assessed as eclosion rate at 10 uM, po via food to female and male flies and measured in F1 generation flies after 15 days; format: organism-based; conditions: in vivo, 360 h, time 15 day; in short: as §3

Question: What does the source list for `Clc1ccc(-c2nnc(CN3CCN(C(c4ccccc4)c4ccc(Cl)cc4)CC3)o2)cc1` (stereo not drawn)?
Answer: Tmax [1]: 3 h; AUC [2]: 32.06 µg/mL/h; GI50 [3]: 2.32 µM; Cmax [4]: 10300 ng/mL; MRT [5]: 3.42 h; Activity [6]: Active; Activity [7]: ~ 92%; Activity [8]: Active; Activity [9]: 24%; Activity [10]: < 50%; Activity [11]: 41%; Activity [12]: > 70%; Activity [13]: Active; Activity [14]: Active; GI50 [15]: 0.731 µM; half-life [16]: 2.11 h; GI50 [17]: 1.22 µM; Activity [18]: ~ 84%

Reference: ChEMBL document CHEMBL6134766, “Design, synthesis, and evaluation of benzhydrylpiperazine-based novel dual COX-2/5-LOX inhibitors with anti-inflammatory and anti-cancer activity” (RSC Med Chem, 2025)
